Starred links: 1 amine or outer side, 2 acyl side, 3 side chain; linkers in the order of their positions; H or OH if unused. Positions of bridges follow the written chain, without caps; N, C: chain ends. Non-standard residues stand in square brackets, D forms with d. Residues, ends and D or L forms follow the SMILES beside them. *: point of attachment. βGlc = OC[C@H]1O[C@@H](*)[C@H](O)[C@@H](O)[C@@H]1O; dPen = CC(C)(S)[C@@H](N)C(=O)O; CH2CH2 = C(C[*:2])[*:1]; Aib = CC(C)(N)C(=O)O; Ava = NCCCCC(=O)O; GABA = NCCCC(=O)O
Experiments:
[1] = target: T1, Delta-type opioid receptor (Homo sapiens, UniProt P41143); assay: Displacement of [3H]-naltrindole from human delta opioid receptor expressed in CHO cells after 3 hrs by scintillation counting analysis; format: cell-based
T1 sequence (P41143 whole entry): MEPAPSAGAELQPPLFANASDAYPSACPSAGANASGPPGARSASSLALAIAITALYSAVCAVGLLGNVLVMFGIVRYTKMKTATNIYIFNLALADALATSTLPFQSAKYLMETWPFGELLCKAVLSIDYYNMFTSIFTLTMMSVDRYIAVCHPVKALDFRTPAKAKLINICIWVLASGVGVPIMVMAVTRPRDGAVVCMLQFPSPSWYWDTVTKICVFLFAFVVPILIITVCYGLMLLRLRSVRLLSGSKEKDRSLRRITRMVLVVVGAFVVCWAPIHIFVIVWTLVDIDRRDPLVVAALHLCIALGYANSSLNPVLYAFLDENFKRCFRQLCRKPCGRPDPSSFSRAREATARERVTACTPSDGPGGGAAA
Procedure, shortened: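 Binding used CHO-cell membranes bearing human δ receptor and 0.2 nM (final) [3H]naltrindole, incubated 3 h at 25 °C in 50 mM Tris-HCl pH 7.5. Nonspecific binding was defined with 100 μM naloxone. Samples were glass-fiber filtered, washed with cold buffer and scintillation counted. IC50 came from a log-probit least-squares fit and was converted to Ki as IC50/(1+S).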

Mu-type opioid receptor = Mu-type opioid receptor (Homo sapiens, UniProt P35372); assay: Displacement of [3H]-DAMGO from human mu opioid receptor expressed in CHO cells after 60 mins by scintillation counting analysis; format: cell-based
Chain of Mu-type opioid receptor (P35372 whole entry): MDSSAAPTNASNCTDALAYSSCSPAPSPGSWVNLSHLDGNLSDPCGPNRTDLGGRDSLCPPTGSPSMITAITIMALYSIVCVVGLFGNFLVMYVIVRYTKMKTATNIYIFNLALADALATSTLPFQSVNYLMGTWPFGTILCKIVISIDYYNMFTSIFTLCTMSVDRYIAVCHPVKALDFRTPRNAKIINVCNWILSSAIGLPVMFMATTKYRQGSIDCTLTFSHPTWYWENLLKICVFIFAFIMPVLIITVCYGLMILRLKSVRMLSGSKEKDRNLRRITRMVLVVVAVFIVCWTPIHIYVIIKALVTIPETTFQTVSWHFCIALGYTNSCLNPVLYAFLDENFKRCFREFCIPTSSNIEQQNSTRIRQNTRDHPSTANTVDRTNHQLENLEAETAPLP
Procedure, shortened: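 Membranes from CHO cells stably expressing human μ receptor were incubated with 0.25 nM (final) [3H]DAMGO in 50 mM Tris-HCl pH 7.5 for 60 min at 25 °C. Bound radioligand was separated by glass-fiber filtration with cold buffer washes and counted by scintillation. IC50 came from a least-squares log-probit fit, and Ki from IC50/(1+S).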

[2] = target: T2, Kappa-type opioid receptor (Homo sapiens, UniProt P41145); assay: Displacement of [3H]-U69593 from human kappa opioid receptor expressed in CHO cells after 60 mins by scintillation counting analysis; format: cell-based
T2 sequence (P41145 whole entry): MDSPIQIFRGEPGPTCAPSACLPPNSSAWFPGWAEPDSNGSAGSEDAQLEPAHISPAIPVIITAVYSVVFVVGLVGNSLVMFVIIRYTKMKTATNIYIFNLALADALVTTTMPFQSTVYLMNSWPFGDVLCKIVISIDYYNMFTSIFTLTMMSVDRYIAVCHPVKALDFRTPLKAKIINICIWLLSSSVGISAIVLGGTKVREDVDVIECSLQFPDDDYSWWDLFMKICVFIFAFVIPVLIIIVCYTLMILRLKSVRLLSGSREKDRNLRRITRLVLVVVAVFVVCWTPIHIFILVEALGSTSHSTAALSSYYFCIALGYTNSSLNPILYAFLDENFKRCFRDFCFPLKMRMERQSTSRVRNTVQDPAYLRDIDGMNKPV
Procedure, shortened: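 Human κ receptor stably expressed in CHO cells was used as a membrane prep. It was incubated with 1 nM (final) [3H]U69,593 for 60 min at 25 °C in 50 mM Tris-HCl pH 7.5, with 10 μM naloxone defining nonspecific binding. Samples were filtered through glass-fiber filters presoaked ≥30 min in 0.1% polyethylenimine, washed cold and scintillation counted. Ki was derived from a log-probit IC50 via IC50/(1+S).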

Mus musculus [3] = assay: Antinociceptive activity in icv dosed CD-1 mouse by 55 degC warm water tail-flick test; format: functional
Procedure, shortened: (§1)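 Male CD-1 mice (27−30 g), 8−10 per group. Compound in distilled water, given icv under light ether anaesthesia, 2 mm caudal and 2 mm lateral from bregma. 55 °C warm-water tail-flick: baseline latency taken first, and mice not responding within 5 s excluded. Retested at various times after dosing. %Antinociception = 100(test − control latency)/(10 − control latency). A50 doses derived.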

Mus musculus [4] = assay: Antinociceptive activity in iv dosed CD-1 mouse by 55 degC warm water tail-flick test; format: functional
Procedure, shortened: (§2)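 Male CD-1 mice (27−30 g), 8−10 per group. Compound in 0.9% saline, injected into the tail vein at 0.1 mL/10 g after the vein was dilated in 40 °C water. Tail immersion in 55 °C water, with baseline latency first and 5 s non-responders excluded. Tested at intervals post-dose. %Antinociception = 100(test − control latency)/(10 − control latency). A50 values obtained.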

[5] = target: T1, Delta-type opioid receptor; assay: Displacement of [3H]-naltrindole from human delta opioid receptor expressed in CHO cells at 10 uM after 3 hrs by scintillation counting analysis relative to control; format: cell-based
[6] = target: T2, Kappa-type opioid receptor; assay: Displacement of [3H]-U69593 from human kappa opioid receptor expressed in CHO cells at 10 uM after 60 mins by scintillation counting analysis […]; format: cell-based
Mus musculus [7] = assay: Antinociceptive activity in icv dosed CD-1 mouse assessed as time required to show maximum activity by 55 degC warm water tail-flick test; format: functional; procedure, shortened: as §1
Mus musculus [8] = assay: Antinociceptive activity in iv dosed CD-1 mouse assessed as time required to show maximum activity by 55 degC warm water tail-flick test; format: functional; procedure, shortened: as §2
Mus musculus [9] = assay: Antinociceptive activity in icv dosed CD-1 mouse assessed as time duration of activity by 55 degC warm water tail-flick test; format: functional; procedure, shortened: as §1
[10] = target: T1, Delta-type opioid receptor; assay: Binding affinity to delta opioid receptor (unknown origin)
Procedure, shortened: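 Membranes from CHO cells stably expressing the human δ-opioid receptor. Incubated 3 h at 25 °C with 0.2 nM [3H]naltrindole in 50 mM Tris-HCl, pH 7.5. Nonspecific binding with 100 μM naloxone. Glass-fibre filtration, cold-buffer washes, scintillation counting. IC50 from log-probit least-squares fit, converted to Ki.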

[11] = target: T2, Kappa-type opioid receptor; assay: Binding affinity to kappa opioid receptor (unknown origin)
Procedure, shortened: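 CHO cell membranes stably expressing the human κ-opioid receptor. Incubated with 1 nM [3H]U69,593 for 60 min at 25 °C in 50 mM Tris-HCl, pH 7.5. Naloxone 10 μM defined nonspecific binding. Filters presoaked at least 30 min in 0.1% polyethylenimine, then washed and counted. Ki calculated from IC50 (log-probit fit).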

| Structure (SMILES) | Ki [1] [nM] | Ki (Mu-type opioid receptor) [nM] | Ki [2] [nM] | A50 (Mus musculus [3]) [nmol] | A50 (Mus musculus [4]) [µmol/kg] | Activity [5] [%] | other results |
| --- | --- | --- | --- | --- | --- | --- | --- |
| CC(C)C[C@H](NC(=O)[C@H](CO)NC(=O)CCCNC(=O)[C@H](CC(C)C)NC(=O)[C@H](Cc1ccccc1)NC(=O)CNC(=O)[C@@H](NC(=O)[C@@H](N)Cc1ccc(O)cc1)[C@@H](C)O)C(N)=O (H-YTGFL[GABA]SL-NH2) | 6.6 | 3.8 | 39 | 0.06 | >11.3 |  |  |
| CC(C)C[C@H](NC(=O)[C@H](CO[C@@H]1O[C@H](CO)[C@@H](O)[C@H](O)[C@H]1O)NC(=O)[C@H](CCCCN)NC(=O)[C@H](CC(C)C)NC(=O)[C@H](C)NC(=O)[C@H](CCCCN)NC(=O)[C@H](CCCCN)NC(=O)C(C)(C)NC(=O)[C@H](CC(C)C)NC(=O)[C@H](CC(N)=O)NC(=O)CNC(=O)CNC(=O)[C@H](Cc1ccccc1)N(C)C(=O)CNC(=O)[C@@H](C)NC(=O)[C@@H](N)Cc1ccc(O)cc1)C(N)=O |  | 21 | 430 |  |  | 0 |  |
| CC(C)C[C@H](NC(=O)[C@H](CO[C@@H]1O[C@H](CO)[C@@H](O)[C@H](O)[C@H]1O)NC(=O)[C@H](CCCCN)NC(=O)[C@H](CC(C)C)NC(=O)[C@H](C)NC(=O)[C@H](CCC(=O)O)NC(=O)[C@H](CCC(=O)O)NC(=O)C(C)(C)NC(=O)[C@H](CC(C)C)NC(=O)[C@H](CC(N)=O)NC(=O)CNC(=O)CNC(=O)[C@H](Cc1ccccc1)N(C)C(=O)CNC(=O)[C@@H](C)NC(=O)[C@@H](N)Cc1ccc(O)cc1)C(N)=O |  |  |  |  |  | 0 | Activity [6]: 0% |
| CC(C)C[C@H](NC(=O)[C@H](CO[C@@H]1O[C@H](CO)[C@@H](O)[C@H](O)[C@H]1O)NC(=O)[C@H](CCCCN)NC(=O)[C@H](CC(C)C)NC(=O)[C@H](C)NC(=O)[C@H](CCCCN)NC(=O)[C@H](CCC(=O)O)NC(=O)C(C)(C)NC(=O)[C@H](CC(C)C)NC(=O)[C@H](CC(N)=O)NC(=O)CCCCNC(=O)[C@H](CC(C)C)NC(=O)[C@H](Cc1ccccc1)NC(=O)CNC(=O)[C@@H](NC(=O)[C@@H](N)Cc1ccc(O)cc1)[C@@H](C)O)C(N)=O (H-YTGFL[Ava]NL[Aib]EKALKS(βGlc)L-NH2) | 3.8 | 1.4 | 12 | 0.371 | 0.36 |  | Time (Mus musculus [7]): 10 min; Time (Mus musculus [8]): 30 min |
| CC(C)C[C@H](NC(=O)[C@H](CO[C@@H]1O[C@H](CO)[C@@H](O)[C@H](O)[C@H]1O)NC(=O)[C@H](CCCCN)NC(=O)[C@H](CC(C)C)NC(=O)[C@H](C)NC(=O)[C@H](CC(N)=O)NC(=O)[C@H](CC(N)=O)NC(=O)C(C)(C)NC(=O)[C@H](CC(C)C)NC(=O)[C@H](CC(N)=O)NC(=O)CNC(=O)CNC(=O)[C@H](Cc1ccccc1)N(C)C(=O)CNC(=O)[C@@H](C)NC(=O)[C@@H](N)Cc1ccc(O)cc1)C(N)=O |  | 120 |  |  |  | 0 | Activity [6]: 16% |
| CC(C)C[C@H](NC(=O)[C@H](CO[C@@H]1O[C@H](CO)[C@@H](O)[C@H](O)[C@H]1O)NC(=O)[C@H](CCCCN)NC(=O)[C@H](CC(C)C)NC(=O)[C@H](C)NC(=O)[C@H](CCCCN)NC(=O)[C@H](CCC(=O)O)NC(=O)C(C)(C)NC(=O)[C@H](CC(C)C)NC(=O)[C@H](CC(N)=O)NC(=O)CCCNC(=O)[C@H](CC(C)C)NC(=O)[C@H](Cc1ccccc1)NC(=O)CNC(=O)[C@@H](NC(=O)[C@@H](N)Cc1ccc(O)cc1)[C@@H](C)O)C(N)=O (H-YTGFL[GABA]NL[Aib]EKALKS(βGlc)L-NH2) | 4.2 | 4.3 | 11 | 0.046 | 0.31 |  | Time (Mus musculus [9]): 90 min; Time (Mus musculus [7]): 10 min; Time (Mus musculus [8]): 30 min |
| CC(C)C[C@H](NC(=O)[C@H](CO[C@@H]1O[C@H](CO)[C@@H](O)[C@H](O)[C@H]1O)NC(=O)[C@H](CCCCN)NC(=O)[C@H](CC(C)C)NC(=O)[C@H](C)NC(=O)[C@H](CCCCN)NC(=O)[C@H](CCC(=O)O)NC(=O)C(C)(C)NC(=O)[C@H](CC(C)C)NC(=O)[C@H](CC(N)=O)NC(=O)[C@@H]1CCCN1C(=O)[C@H](Cc1ccccc1)N(C)C(=O)CNC(=O)[C@@H](C)NC(=O)[C@@H](N)Cc1ccc(O)cc1)C(N)=O |  | 8.8 | 340 |  |  | 31 |  |
| CC(C)C[C@H](NC(=O)[C@H](CO[C@@H]1O[C@H](CO)[C@@H](O)[C@H](O)[C@H]1O)NC(=O)[C@H](CC(N)=O)NC(=O)[C@H](CC(C)C)NC(=O)[C@H](C)NC(=O)[C@H](CC(N)=O)NC(=O)[C@H](CC(N)=O)NC(=O)C(C)(C)NC(=O)[C@H](CC(C)C)NC(=O)[C@H](CC(N)=O)NC(=O)CNC(=O)CNC(=O)[C@H](Cc1ccccc1)N(C)C(=O)CNC(=O)[C@@H](C)NC(=O)[C@@H](N)Cc1ccc(O)cc1)C(N)=O |  | 5.2 | 340 |  |  | 22 |  |
| CC(C)C[C@H](NC(=O)[C@H](CO[C@@H]1O[C@H](CO)[C@@H](O)[C@H](O)[C@H]1O)NC(=O)[C@H](CCCCN)NC(=O)[C@H](CC(C)C)NC(=O)[C@H](C)NC(=O)[C@H](CCCCN)NC(=O)[C@H](CCC(=O)O)NC(=O)C(C)(C)NC(=O)[C@H](CC(C)C)NC(=O)[C@H](CC(N)=O)NC(=O)[C@@H]1CCCN1C(=O)[C@H](CC(C)C)NC(=O)[C@H](Cc1ccccc1)NC(=O)CNC(=O)[C@@H](NC(=O)[C@@H](N)Cc1ccc(O)cc1)[C@@H](C)O)C(N)=O | 3.6 | 2.6 | 2.3 | 0.739 | 0.36 |  | Time (Mus musculus [7]): 10 min; Time (Mus musculus [8]): 30 min |
| CC(C)C[C@H](NC(=O)[C@H](CO[C@@H]1O[C@H](CO)[C@@H](O)[C@H](O)[C@H]1O)NC(=O)[C@H](CCCCN)NC(=O)[C@H](CC(C)C)NC(=O)[C@H](C)NC(=O)[C@H](CC(N)=O)NC(=O)[C@H](CCC(=O)O)NC(=O)C(C)(C)NC(=O)[C@H](CC(C)C)NC(=O)[C@H](CC(N)=O)NC(=O)CNC(=O)CNC(=O)[C@H](Cc1ccccc1)N(C)C(=O)CNC(=O)[C@@H](C)NC(=O)[C@@H](N)Cc1ccc(O)cc1)C(N)=O |  | 1200 |  |  |  | 0 | Activity [6]: 0% |
| CC(C)C[C@H](NC(=O)[C@H](CO[C@@H]1O[C@H](CO)[C@@H](O)[C@H](O)[C@H]1O)NC(=O)[C@H](CCCCN)NC(=O)[C@H](CC(C)C)NC(=O)[C@H](C)NC(=O)[C@H](CCCCN)NC(=O)[C@H](CCC(=O)O)NC(=O)C(C)(C)NC(=O)[C@H](CC(C)C)NC(=O)[C@H](CC(N)=O)NC(=O)[C@@H]1CCCN1C(=O)CCNC(=O)[C@H](Cc1ccccc1)N(C)C(=O)CNC(=O)[C@@H](C)NC(=O)[C@@H](N)Cc1ccc(O)cc1)C(N)=O | 1200 | 5.6 | 100 |  |  |  |  |
| CC(C)C[C@H](NC(=O)[C@H](CO[C@@H]1O[C@H](CO)[C@@H](O)[C@H](O)[C@H]1O)NC(=O)CCCNC(=O)[C@H](CC(C)C)NC(=O)[C@H](Cc1ccccc1)NC(=O)CNC(=O)[C@@H](NC(=O)[C@@H](N)Cc1ccc(O)cc1)[C@@H](C)O)C(N)=O (H-YTGFL[GABA]S(βGlc)L-NH2) | 15 | 6.6 | 71 | 0.06 | 2.54 |  |  |
| CC(C)C[C@H](NC(=O)[C@H](CO[C@@H]1O[C@H](CO)[C@@H](O)[C@H](O)[C@H]1O)NC(=O)[C@H](CCCCN)NC(=O)[C@H](CC(C)C)NC(=O)[C@H](C)NC(=O)[C@H](CC(N)=O)NC(=O)[C@H](CCCCN)NC(=O)C(C)(C)NC(=O)[C@H](CC(C)C)NC(=O)[C@H](CC(N)=O)NC(=O)CNC(=O)CNC(=O)[C@H](Cc1ccccc1)N(C)C(=O)CNC(=O)[C@@H](C)NC(=O)[C@@H](N)Cc1ccc(O)cc1)C(N)=O | 430 | 0.24 | 11 |  |  |  |  |
| CC1(C)SCCSC[C@@H](NC(=O)[C@@H](N)Cc2ccc(O)cc2)C(=O)N[C@@H](Cc2ccccc2)C(=O)N[C@H]1C(N)=O (H-Y[dC]F[dPen]-NH2; linker 2-4 via CH2CH2) |  |  |  |  |  |  | Ki [10]: 24.8 nM; Ki [11]: 2000 nM |

— ChEMBL document CHEMBL3596173, “Structural Requirements for CNS Active Opioid Glycopeptides” (J Med Chem, 2015)
